Assay results: ChEMBL document CHEMBL1138914, “Design, synthesis, and structure-activity relationships of novel 2-substituted pyrazinoylguanidine epithelial sodium channel blockers: drugs for cystic fibrosis and chronic bronchitis” (J Med Chem, 2006)

Tested on: Epithelial cell
Experiment: Recovery of short-circuit current in dog primary bronchial epithelial cells
Type: functional, Canis lupus familiaris
Summary of the method: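 Canine primary bronchial epithelial monolayers in modified Ussing chambers, KRB pH 7.4, 37 °C, voltage clamped to 0 mV. After a full apical concentration-effect series, the mucosal bath was replaced with KRB three consecutive times. Short-circuit current was read 3 min after the third wash and expressed as percent of starting (basal) current.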

Row | SMILES | Activity [%]
1 | N/C(=N\C(=O)c1nc(Cl)c(N)nc1N)NCCCCCCc1ccccc1 | 12
2 | N/C(=N\C(=O)c1nc(Cl)c(N)nc1N)NCCCCc1ccccc1OCCO | 21
3 | N/C(=N\C(=O)c1nc(Cl)c(N)nc1N)NCCCCc1ccc(OCC(=O)O)cc1 | 79
4 | COc1ccc(CCCCC/N=C(\N)NC(=O)c2nc(Cl)c(N)nc2N)cc1 | 5.5
5 | N/C(=N\C(=O)c1nc(Cl)c(N)nc1N)NCCCCc1ccc(OC[C@H](O)CO)cc1 | 25
6 | N/C(=N\C(=O)c1nc(Cl)c(N)nc1N)NCCCCc1ccccc1 | 16
7 | N/C(=N\C(=O)c1nc(Cl)c(N)nc1N)NCCc1ccc(O)cc1 | 65
8 | N/C(=N\C(=O)c1nc(Cl)c(N)nc1N)NCCCCCCCCc1ccccc1 | 12
9 | N/C(=N\C(=O)c1nc(Cl)c(N)nc1N)NCCCCc1ccc(O)cc1 | 24
10 | CCCCCC/N=C(\N)NC(=O)c1nc(Cl)c(N)nc1N | 24
11 | COc1ccc(CCC/N=C(\N)NC(=O)c2nc(Cl)c(N)nc2N)cc1 | 57
12 | CCCCCCCC/N=C(\N)NC(=O)c1nc(Cl)c(N)nc1N | 7
13 | N/C(=N\C(=O)c1nc(Cl)c(N)nc1N)NCCCCc1ccc(O)c(O)c1 | 45
14 | N/C(=N\C(=O)c1nc(Cl)c(N)nc1N)NCCCCc1ccc(OCCO)cc1 | 29
15 | N/C(=N\C(=O)c1nc(Cl)c(N)nc1N)NCCCCCc1ccc(O)cc1 | 29
16 | N=C(NC(=O)c1nc(Cl)c(N)nc1N)Nc1ccccc1 | 15
17 | N/C(=N\C(=O)c1nc(Cl)c(N)nc1N)NCCCCc1cccc(OCCO)c1 | 30
18 | N/C(=N\C(=O)c1nc(Cl)c(N)nc1N)NCCc1ccccc1 | 21
19 | N/C(=N\C(=O)c1nc(Cl)c(N)nc1N)NCCCCc1ccccc1OCC(O)CO (configuration not stated) | 63
20 | N/C(=N\C(=O)c1nc(Cl)c(N)nc1N)NCCCc1ccccc1 | 23
21 | COc1ccc(COCC/N=C(\N)NC(=O)c2nc(Cl)c(N)nc2N)cc1 | 72

Row | SMILES | Activity [%]
22 | N/C(=N\C(=O)c1nc(Cl)c(N)nc1N)NCCCc1ccc(O)cc1 | 65
23 | N/C(=N\C(=O)c1nc(Cl)c(N)nc1N)NCCCOc1ccc(O)cc1 | 73
24 | N/C(=N\C(=O)c1nc(Cl)c(N)nc1N)NCCCCc1ccc(N)cc1 | 36
25 | N/C(=N\C(=O)c1nc(Cl)c(N)nc1N)NCCCCc1ccc(OCCCO)cc1 | 17
26 | N/C(=N\C(=O)c1nc(Cl)c(N)nc1N)NCCCCc1ccc(OC[C@@H](O)CO)cc1 | 18
27 | N/C(=N\C(=O)c1nc(Cl)c(N)nc1N)NCCCCc1cccc(OCC(O)CO)c1 (configuration not stated) | 37
28 | N/C(=N\C(=O)c1nc(Cl)c(N)nc1N)NCCCCc1ccc(C(=O)O)cc1 | 65
29 | COc1ccc(OCCC/N=C(\N)NC(=O)c2nc(Cl)c(N)nc2N)cc1 | 25
30 | N/C(=N\C(=O)c1nc(Cl)c(N)nc1N)NCCCCc1ccc(CO)cc1 | 20
31 | N/C(=N\C(=O)c1nc(Cl)c(N)nc1N)NCCCCCc1ccccc1 | 6
32 | N/C(=N\C(=O)c1nc(Cl)c(N)nc1N)NCCO | 77
33 | COc1ccc(CCCC/N=C(\N)NC(=O)c2nc(Cl)c(N)nc2N)cc1 | 19
34 | N/C(=N\C(=O)c1nc(Cl)c(N)nc1N)NCCCCc1ccccc1O | 11
35 | N/C(=N\C(=O)c1nc(Cl)c(N)nc1N)NCCCCc1ccc(OCCC(=O)O)cc1 | 65
36 | COC(=O)c1ccc(CCCC/N=C(\N)NC(=O)c2nc(Cl)c(N)nc2N)cc1 | 13
37 | N/C(=N\C(=O)c1nc(Cl)c(N)nc1N)NCCCCc1cccc(O)c1 | 14
38 | N/C(=N\C(=O)c1nc(Cl)c(N)nc1N)NCCCCc1ccc(OC2O[C@H](C(=O)O)[C@@H](O)[C@H](O)[C@H]2O)cc1 (some centres not stated) | 86
39 | N/C(=N\C(=O)c1nc(Cl)c(N)nc1N)NCCCCc1ccc(OS(=O)(=O)O)cc1 | 53
40 | N/C(=N\C(=O)c1nc(Cl)c(N)nc1N)NCCCCc1ccc(OCC(O)CO)cc1 (configuration not stated) [552-02 FREE BASE] | 20
41 | N=C(N)NC(=O)c1nc(Cl)c(N)nc1N [AMILORIDE] | 96
42 | N/C(=N\C(=O)c1nc(Cl)c(N)nc1N)NCc1ccccc1 [BENZAMIL] | 47
